CSC inhib = blocks cancer stem cells; inhibition, % at 7.5 µM; cancer stem cell-like cells viability, luminescence; 1.1% of 300,000 active; AID 2717; in the data active means inhibition above about 75%; tested in HMLE shEcad cells
PREPL inh = inhibits the human prolyl oligopeptidase-like enzyme; 0.68% of 320,000 active; recombinant PREPL, fluorescence polarization activity-based probe; inhibition, % at 5.96 µM; in the data active means inhibition above about 43%;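 further: 0% = enzyme with DMSO and 100% = wells lacking enzyme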
T cruzi repl = T. cruzi replication inhibition. T. cruzi beta-gal in NIH3T3, luminescence, 90 h. inhibition, % (concentration not given with the values). 1.4% of 300,000 active. AID 1885;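 active means mean inhibition across valid replicates above about 55%, limit read from the data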;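 further: signal also drops with host cell toxicity which is not excluded here; 0% = plate median of DMSO wells and 100% = zero luminescence signal; higher percent means less beta-gal luminescence so fewer parasites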
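System: NIH/3T3 fibroblasts plus reporter T. cruzi. Medium: DMEM plus 2% FBS. Probe or stimulus: 5000 reporter trypomastigotes per well. Compound: single 50 nL compound addition per well in DMSO. Incubation: co-culture of at least 90 h after 3 h attachment. Detection: GalScreen β-gal luminescence, detergent lysis, 60 min. Evaluation: parasite load inhibition, %.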
GRIN3A LBD mod = modulators (binders) of human NR3A ligand-binding domain; NR3A LBD differential scanning fluorimetry, Tm shift; 0% = protein alone, 100% = glycine-bound protein; Tm shift relative to glycine control, % at 25 µM; 2.5% of 340,000 active;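 active means melting temperature shift of at least 10% of the positive control shift, at one fixed dose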
CHOP inhibitor = blocks CHOP induction under ER stress. inhibition, % at 10 µM. 3.8% of 220,000 active. CHO-K1 CHOP-promoter luciferase, tunicamycin-induced, 15-18 h;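 active means compounds that reduced the stress-induced luciferase reporter signal by more than about 70% of percent inhibition, limit read from the data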;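 further: 0% = tunicamycin plus vehicle and 100% = wells without tunicamycin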
Beta cell apopt = blocks beta cell apoptosis; 0.8% of 300,000 active; INS-1E cytokine-induced death, ATP luminescence, 48 h; percent of positive-control rescue, neutral wells zero; protection from apoptosis, % (test concentration not listed);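 active means Every replicate reaches about 75%, or at least half do and their mean reaches it too, limit read from the data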;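 further: 0% = cytokine-treated negative control wells and 100% = positive control rescue; higher means more ATP so stronger rescue from cytokine killing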
An asterisk follows results filed as active; / = no result shown. A selection: hits, their analogues and other compounds. The true share with any hit is near 6.7%.

SMILES	CSC inhib	PREPL inh	T cruzi repl	GRIN3A LBD mod	CHOP inhibitor	Beta cell apopt
Cc1cc(OC(C)C)nc(-c2ccccc2O)n1	-11.5	9.3	-6.4	2.4	63.7	/
CC(=O)N1c2ccccc2Sc2ccccc21	4.9	/	8.3	-2.9	/	-9.1
CCCCNC(=O)Oc1c(Br)cc2sc(=O)oc2c1Br	13.4	17.9	/	/	102.7*	-9.8
O=C(c1ccccc1)c1ccc(C(=O)N2CCOCC2)cc1	4.7	22.8	-0.3	-1.6	10.9	-1.8
COC(=O)[C@@]1(Cc2ccccc2)[C@H]2C(=O)N(C)C(=O)[C@H]2[C@H]2CN=C(SC)N21	/	/	/	4.7	/	/
C/C(=N\NC(=O)c1c(Br)c(C)nn1C)c1ccc(NC(=O)c2ccoc2C)cc1	23.9	9.3	9.5	-0.3	19.6	11.6
COc1cc2c(=O)n(Cc3ccccc3)c(=O)n(CC(=O)NCc3ccco3)c2cc1OC	/	/	6.8	-1.4	70.9*	/
COc1ccc(/C=C2\SC(=O)N(CCn3cnnn3)C2=O)cc1	8.8	7.1	-0.9	-1.3	-1.0	-6.4
COc1ccc(-c2c(C)nn3c(-c4ccccc4)cc(C)nc23)cc1	/	12.0	14.7	15.3*	32.7	16.3
CCOC(=O)N1CCN(Cc2nc(N)nc(Nc3ccc(OC)cc3)n2)CC1	-13.8	6.1	-12.5	1.5	5.2	-9.0
Cc1ccc(NC(=O)c2cc(S(=O)(=O)NCCC3=CCCCC3)ccc2F)cc1F	12.6	-9.2	11.6	16.6*	69.7	106.9*
O=c1/c(=C\c2ccc(O)cc2)sc2nc(-c3ccccc3)c(-c3ccccc3)n12	16.9	-3.0	29.9	-0.9	91.4*	3.8
Cc1ccc(NC(=O)Nc2ccc3c(c2)C(=O)OC3)cc1Cl	2.4	-4.7	8.9	23.9*	-7.5	1.2
CCOc1ccc(-c2cc(CCCC(=O)NCc3cccnc3)no2)cc1	-7.9	-2.3	-1.9	0.2	79.7*	13.4
C#CCOCCOCCOCCNc1nc(N2CCN(C(=O)C(Cc3cc4ccccc4[nH]3)n3cc(C(N)Cc4ccc(O)cc4)nn3)CC2)nc(N2CCN(C(=O)C(Cc3cc4ccccc4[nH]3)n3cc(C(N)Cc4ccc(O)cc4)nn3)CC2)n1 (centres undefined)	/	/	-17.4	-10.8	-0.2	/
COc1ccc2c(c1)C=C(CN1CCN(C3CCCC3)C(CCO)C1)CO2 (centres undefined)	63.7	21.5	58.1*	-0.4	8.7	-1.7
O=C(CN1CCN(Cc2ccccc2)CC1)Nc1cccc(C(F)(F)F)c1	4.6	7.5	13.6	2.0	31.0	0.2
O=C(Nc1nc2ccc(F)cc2s1)c1cccc(S(=O)(=O)N2CCc3ccccc32)c1	60.6	-25.2	14.5	14.3*	27.0	21.3
O=C(Nc1ccc(-n2cccn2)cc1)C1CCCCN1Cc1cccc2c1OCO2 (centres undefined)	62.2	9.9	1.5	-0.8	/	16.5
Cc1ccc(S(=O)(=O)c2c(C)nn(-c3ccccc3)c2OC(=O)c2ccco2)cc1	-8.0	-5.0	-10.7	3.2	102.8*	-7.1
COc1cc(NC(=O)CCc2nnc3ccc(N4CCOCC4)nn23)cc(OC)c1OC	-4.7	10.6	-16.4	-2.6	/	-6.7
O=C(CSc1nc(-c2ccccc2)nc2c1Cc1ccccc1O2)Nc1ccccc1	-10.9	-12.9	-19.2	/	-0.1	1.5
NC(=O)C(C1=CCCCC1)c1ccccc1 (centres undefined)	/	/	/	2.0	/	/
Cc1cc(C)nc(SCC(=O)N/N=C/c2cc(C)n(-c3ccccc3C)c2C)n1	-4.6	8.6	5.0	11.5*	47.0	-1.0
O=C(NCCO)C(=O)NCC1OCCCN1S(=O)(=O)c1cc(F)ccc1F (centres undefined)	-12.3	-3.2	-20.8	136.0*	/	-2.0
COc1cccc(CC(=O)n2nc(N)c3cc4ccc(OC)cc4nc32)c1	29.3	7.6	0.4	0.6	95.1*	-10.3
Fc1ccc(Cn2c(-c3cscn3)nc3ccccc32)c(Cl)c1	-1.9	6.1	10.0	-2.7	93.8*	/
Cc1cc(NC(=O)CSCC(=O)Nc2cc(Cl)ccc2N2CCN(C)CC2)no1	-9.4	7.2	/	1.0	/	-4.6
